ABHD4 inh = inhibitors of mouse ABHD4; purified mABHD4, FP-Rh probe fluorescence polarization; Q8VD66; inhibition, % at 8.92 µM; 0.54% of 370,000 active;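 active means inhibition exceeding the mean over every tested compound plus 3 SD, cut at about 30% in these data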
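Assay system: wild-type mouse ABHD4 protein; compound: single nominal dose of 8.92 µM, 0.89% DMSO final; schedule: 45 min + 60 min at 25 °C; measured by: FP readout, ex 525 nm / em 598 nm; evaluation: % inhibition of FP-Rh probe binding versus controls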
HTRA1 inh = HTRA1 (human) protease inhibition. Q92743. recombinant HTRA1, FP-rhodamine activity-based probe, fluorescence polarization. 0.5% of 340,000 active. inhibition, % at 5.96 µM. AID 504803; in the data active means inhibition above about 36%
SIAE inh = inhibitors of human sialic acid acetylesterase SIAE; SIAE FP-Rh probe binding, fluorescence polarization; inhibition, % at 9.66 µM; 0.69% of 370,000 active; AID 1053197;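 active means inhibition above a cutoff: mean of compounds within the control limits plus 3 SD of those, cut at about 17% in these data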
Target sequence (Q9HAT2 whole entry, looked up): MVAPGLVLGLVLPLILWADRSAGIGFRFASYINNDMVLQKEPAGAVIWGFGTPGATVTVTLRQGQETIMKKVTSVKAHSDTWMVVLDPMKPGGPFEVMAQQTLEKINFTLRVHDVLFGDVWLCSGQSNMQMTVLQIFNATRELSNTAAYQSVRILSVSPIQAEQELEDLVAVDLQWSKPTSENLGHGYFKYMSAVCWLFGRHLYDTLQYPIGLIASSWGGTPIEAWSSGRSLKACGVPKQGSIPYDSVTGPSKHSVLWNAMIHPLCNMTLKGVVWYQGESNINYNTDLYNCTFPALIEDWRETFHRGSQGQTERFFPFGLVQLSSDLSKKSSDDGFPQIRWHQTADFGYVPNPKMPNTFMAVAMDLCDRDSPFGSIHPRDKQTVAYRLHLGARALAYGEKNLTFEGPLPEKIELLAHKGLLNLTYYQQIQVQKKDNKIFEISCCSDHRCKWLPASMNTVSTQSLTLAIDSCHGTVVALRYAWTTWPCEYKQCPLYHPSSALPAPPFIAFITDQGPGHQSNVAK
PRMT1 FP inh = blocks human protein arginine methyltransferase 1. recombinant PRMT1, activity-based probe fluorescence polarization. Q99873. 1.3% of 370,000 active. inhibition, % at 2.79 µM;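 active means inhibition above about 21% made by adding two undisclosed values, limit read from the data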
GASC-1 inh = inhibitors of human GASC-1 (JMJD2C) demethylase; 0.069% of 330,000 active; inhibition, % at 2.35 µM; GST-JMJD2C(1-420) H3K9me3 demethylation, DELFIA europium; Q9H3R0;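 active means more than half of a compound's replicate wells show inhibition beyond 50%, single wells judged on their own value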;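 further: signal counts dimethyl H3K9 product captured on neutravidin plate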
Of the large screens only hits and unclear results are named; the others gave an inactive call. The list is not random: actives were taken first. Their share in the collection is about 2.4%.

O=C1CC(SCc2nc3ccccc3[nH]2)C(=O)N1c1cccc(Cl)c1 (stereo not drawn)	PRMT1 FP inh 31
O=c1oc2cc([N+](=O)[O-])ccc2nc1/C=C(\O)c1cccc(Br)c1	ABHD4 inh 39
CC1(C(=O)Nc2ccc(Cl)c(Cl)c2)CCN1Cc1cc2ccccc2o1 (stereo not drawn)	none (no result: HTRA1 inh, GASC-1 inh)
CCOC1=C2[C@@H](CN(S(=O)(=O)c3ccc(C)cc3)[C@H]2c2ccccc2F)[C@H]2C(=O)NC(=O)[C@H]2C1	none (no result: HTRA1 inh, GASC-1 inh)
CC(C)(C)N1Cc2nnn(Cc3ccccc3)c2-c2cc(N3CCCC3)ccc2S1(=O)=O	none (no result: HTRA1 inh, GASC-1 inh)
C=CCN1C(=O)[C@H](CC(=O)NCCCC)[C@@]2(C(=O)OCC)CCCC=C12	none (no result: HTRA1 inh, GASC-1 inh)
CC(C)(C)NC(=O)C(c1cccc2ccccc12)n1c(=O)c(-c2ccco2)nc2ccccc21 (stereo not drawn)	PRMT1 FP inh 22 (no result: HTRA1 inh, GASC-1 inh)
COC(=O)[C@]12C[C@H](CC(=O)NCc3cccs3)C(=O)N(Cc3ccc(Cl)cc3Cl)C1=C[C@H](COCc1ccccc1)O[C@@H]2C	none (no result: HTRA1 inh, GASC-1 inh)
CN(C)CCCN1c2ccc([N+](=O)[O-])cc2CCc2cc([N+](=O)[O-])ccc21	PRMT1 FP inh 22
CCN(C[C@H]1N[C@@](Cc2ccccc2)(C(=O)OC)[C@H]2C(=O)N(Cc3ccccc3)C(=O)[C@@H]12)S(=O)(=O)c1ccc(-c2ccccc2)cc1	none
CCOC(=O)[C@]12CCCC=C1N(Cc1ccc(OC)cc1)C(=O)[C@@H]2CC(=O)N1CCCC1	none (no result: HTRA1 inh, GASC-1 inh)
Cc1ccc(OCC(=O)c2cc(C)c(C)cc2C)c([N+](=O)[O-])n1	PRMT1 FP inh 24
CC(=O)OC12CCCN(C1)/C(=C/c1ccc(Cl)cc1)C2 (stereo not drawn)	none (no result: HTRA1 inh, GASC-1 inh)
C=CC(C)n1c(Br)nc2c1c(=O)[nH]c(=O)n2C (stereo not drawn)	none
Cc1ccc(C(=O)NC(=S)NNS(=O)(=O)c2ccc(C)cc2)cc1	PRMT1 FP inh 23
O=S(=O)(Nc1ccccc1)c1ccc(F)cc1	none
COc1ccc(Cn2c(NC(=O)c3ccccc3)nc(Cc3ccccc3)c2-c2ccccc2)cc1	none (no result: HTRA1 inh, GASC-1 inh)
CCc1ccccc1OCC(=O)Nc1cc(S(=O)(=O)N(CC)CC)ccc1N1CCOCC1	none
COc1cccc(S(=O)(=O)N(C)C[C@H]2OCc3cnnn3CCCC(=O)N([C@@H](C)CO)C[C@@H]2C)c1	none (no result: GASC-1 inh)
O=C(CCN1CCCCC1)c1ccc2c(c1)OCCO2	PRMT1 FP inh 24
CC(C)CCNC(=O)C(NS(=O)(=O)c1ccc2c(c1)c(=O)n(C)c(=O)n2C)c1ccccc1 (stereo not drawn)	PRMT1 FP inh 21
CCN1CCN(C(=O)c2cc3sccc3n2CC(=O)c2ccccc2)CC1	SIAE inh 67
CCCCC#CC(CC)NCc1ccc(OC)cc1OC (stereo not drawn)	none (no result: HTRA1 inh, GASC-1 inh)
Nc1ncnc2nc(SCc3ccc(Cl)cc3Cl)[nH]c12	SIAE inh 21
Nc1c(N2CCCC2)cc(Cl)c2nonc12	HTRA1 inh 37 (no result: ABHD4 inh, SIAE inh, PRMT1 FP inh)
CCOC(=O)c1ccc(S(=O)(=O)Nc2nc3cc(S(=O)(=O)NC4=NCCCCC4)ccc3s2)cc1	PRMT1 FP inh 41
CCOc1ccccc1C(O)C1=CC(=O)c2ccccc2C1=O (stereo not drawn)	ABHD4 inh 43 (no result: GASC-1 inh)
COCCCNc1oc(COc2ccc(Cl)cc2Cl)nc1C#N	SIAE inh 17
O=C(O)c1cccc(-n2c(/C=C/c3ccccc3)nc3ccccc3c2=O)c1	none
O=C(O)Cn1c2ccccc2c2ccccc21	none
Cc1ccc(S(=O)(=O)N2CCOCC2)cc1NC(=O)CSc1nc(N)cc(=O)[nH]1	PRMT1 FP inh 23
CCOc1cc(C(N)=O)cc(Br)c1OCC	none
COc1ccc(C2C(C(=O)Nc3ccc(C)c(C)c3)CCC(=O)N2c2ccc(OC)cc2)cc1 (stereo not drawn)	none (no result: HTRA1 inh, GASC-1 inh)
CC(=O)OCC1=C(C(=O)O)N2C(=O)C(NC(=O)C(C)Cn3cc(Cl)cn3)C2SC1 (stereo not drawn)	none
CCc1ccc(OC2(C)CCN(Cc3ccc(SC)cc3)C2)cc1 (stereo not drawn)	none (no result: HTRA1 inh, GASC-1 inh)
CCOC(=O)N1CCN(CC(O)COc2ccccc2C(C)C)CC1 (stereo not drawn)	none
c1ccc2c(CN3CCSCC3)cccc2c1	none
O=C(NC1CCCCC1)c1nn2c(C(F)(F)F)cc(-c3ccco3)nc2c1Br	none
COc1ccc(N2CSC3=C(C#N)C(c4ccc(OC)c(OC)c4)CC(=O)N3C2)c(OC)c1 (stereo not drawn)	PRMT1 FP inh 47
Cc1ccc2c(c1)-c1c(cnn1CC(=O)NC(C)CCc1ccco1)CO2 (stereo not drawn)	PRMT1 FP inh 23
NC(c1ccccc1)c1csc(Nc2cc(Oc3ccccc3)ncn2)n1 (stereo not drawn)	none (no result: HTRA1 inh, GASC-1 inh)
CCc1ccc(C(=O)CSc2ncn[nH]2)cc1	PRMT1 FP inh 23
Cc1ccsc1-c1cc2nc(Nc3ccc(F)cc3)n(C)c(=O)c2s1	none (no result: HTRA1 inh, GASC-1 inh)
Oc1ccc(/C=N\Nc2cc(N3CCOCC3)nc(N3CCOCC3)n2)c(O)c1	SIAE inh 23
COc1ccc(OC)c(CN2C(=O)c3ccccc3C2c2nnnn2-c2ccc3c(c2)OCCO3)c1 (stereo not drawn)	none (no result: HTRA1 inh, GASC-1 inh)
COc1ccc(CNC(=O)CSC(=S)N2CCCC2)cc1	none (no result: GASC-1 inh)
COC(=O)[C@@]1(C(C)C)N=C(c2cc(OC)c(OC)c(OC)c2)[C@]2(O1)C(=O)N(Cc1cn(-c3ccccc3)nn1)c1cccc(Cl)c12	none (no result: HTRA1 inh, GASC-1 inh)
O=C(CSc1nncc(=O)[nH]1)Nc1cccc([N+](=O)[O-])c1	PRMT1 FP inh 33
CCC1CCCCN1C(=S)NN=C(C)c1ccccn1 (stereo not drawn)	PRMT1 FP inh 24 (no result: HTRA1 inh, GASC-1 inh)
CCn1c(=S)[nH]c2scc(-c3cccs3)c2c1=O	PRMT1 FP inh 23
CCn1c(N)c(C(=O)NC)sc1=S	PRMT1 FP inh 25
O=C(COc1ccc(Cl)cc1Cl)NC(=S)N1CCCc2ccccc21	none
CCCCNC(=O)C[C@H]1C[C@@]2(C(=O)OC)C(=C[C@H](C(C)C)O[C@@H]2C2CC2)N(Cc2ccco2)C1=O	none (no result: HTRA1 inh, GASC-1 inh)
Cc1ccc(NC2=C/C(=N/S(=O)(=O)c3cccs3)c3ccccc3C2=O)cc1	none
Cc1ccc(S(=O)(=O)c2ccc([N+](=O)[O-])o2)cc1	PRMT1 FP inh 76 (no result: GASC-1 inh)
Cc1cc(C)cc(NC(=O)OC2CC3CC2[C@H]2CCCCN2[C@H]3C)c1 (stereo partly drawn)	none (no result: HTRA1 inh, GASC-1 inh)
CCCCc1ccc(-n2c(Cc3cccs3)n[nH]c2=S)cc1	PRMT1 FP inh 21
CN(Cc1ccccc1)S(=O)(=O)c1cccc(C(=O)OCc2ccc(C(F)(F)F)cc2)c1	none (no result: HTRA1 inh, GASC-1 inh)
CCCCN(C)C(=O)c1ccc2c(c1)NC(=O)C(C)(C)O2	none (no result: HTRA1 inh, GASC-1 inh)
COc1ccc(-n2c(-c3ccc(Cl)cc3)c[nH]c2=S)cc1	PRMT1 FP inh 24
COc1ccc(CC(N)c2csc(NC(=O)Nc3ccc(OC)cc3)n2)cc1 (stereo not drawn)	none (no result: HTRA1 inh, GASC-1 inh)
CC(=O)NC(C)c1cc(F)c2cccnc2c1O (stereo not drawn)	none
COC(=O)c1ccccc1NC(=O)CSc1nc(C)cc(C)n1	none
COc1ccc(/C(O)=C2\C(=O)C(=O)N(Cc3ccco3)C2c2cc(OC)ccc2OC)cc1 (stereo not drawn)	none

High-throughput results deposited in PubChem by several laboratories.
